ChEMBL document CHEMBL1140655, “Design and synthesis of hepatoselective, pyrrole-based HMG-CoA reductase inhibitors” (Bioorg Med Chem Lett, 2007)
Activity calls are given as the source filed them. The calls are words filed in the database; no cut-off is given here.

Legend:
Mus musculus = experiment: Inhibition of acute cholesterol synthesis in mouse at 1 mg/kg; assay type: functional; details: for inhibition in vivo at 1 mg/kg: read-out: Inhibition
[1] = biological target: T1, 3-hydroxy-3-methylglutaryl-coenzyme A reductase (Homo sapiens, UniProt P04035); experiment: Inhibition of HMG-CoA reductase
T1 sequence (P04035 whole entry): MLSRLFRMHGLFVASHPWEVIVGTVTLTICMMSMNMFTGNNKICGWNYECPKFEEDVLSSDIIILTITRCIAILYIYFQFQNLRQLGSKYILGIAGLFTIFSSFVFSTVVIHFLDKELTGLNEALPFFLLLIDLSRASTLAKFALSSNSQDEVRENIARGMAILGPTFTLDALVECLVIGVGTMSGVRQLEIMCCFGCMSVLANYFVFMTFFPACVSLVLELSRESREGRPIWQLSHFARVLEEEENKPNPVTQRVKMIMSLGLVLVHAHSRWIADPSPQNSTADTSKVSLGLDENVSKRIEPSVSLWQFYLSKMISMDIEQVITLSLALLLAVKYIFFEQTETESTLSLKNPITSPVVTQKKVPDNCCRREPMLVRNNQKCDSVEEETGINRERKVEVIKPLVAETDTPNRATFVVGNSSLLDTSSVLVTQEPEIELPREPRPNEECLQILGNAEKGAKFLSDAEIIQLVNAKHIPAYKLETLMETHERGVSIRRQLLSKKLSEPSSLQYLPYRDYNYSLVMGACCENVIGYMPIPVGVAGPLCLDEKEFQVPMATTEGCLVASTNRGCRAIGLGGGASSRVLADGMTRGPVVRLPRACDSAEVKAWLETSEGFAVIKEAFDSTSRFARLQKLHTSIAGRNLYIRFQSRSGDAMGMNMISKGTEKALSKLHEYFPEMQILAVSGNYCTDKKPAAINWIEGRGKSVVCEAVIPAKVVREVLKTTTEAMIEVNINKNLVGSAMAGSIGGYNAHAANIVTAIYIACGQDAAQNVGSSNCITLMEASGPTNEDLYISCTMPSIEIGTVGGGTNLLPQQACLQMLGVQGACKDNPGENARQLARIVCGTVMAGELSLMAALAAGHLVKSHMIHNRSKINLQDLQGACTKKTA

[2] = Inhibition of cholesterol synthesis in rat myocyte; assay type: functional, cell-based; details: Ventricular myocyte
Hepatocyte = experiment: Inhibition of cholesterol synthesis in rat hepatocyte; assay type: functional, cell-based
[3] = Reduction in LDL cholesterol on cholestyramine-primed orally dosed hamster plasma after 7 days; assay type: functional; details: Cricetulus griseus, po, 168 h
In short: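 Cholestyramine-primed hamsters were dosed orally once daily for 7 days at 0.1, 0.5, 1, 5, 10 or 50 mg/kg (separate groups, n = 10 each). Animals were sacrificed 2 h after the final dose and plasma LDL measured. Results are mean ± SEM percent change from control, with ED50 derived from the dose–response.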

[4] = Reduction in LDL cholesterol on cholestyramine-primed hamster serum at 10 mg/kg, po after 7 days; assay type: functional; design: scale not given: the % may be the effect or the level left
In short: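 Cholestyramine-primed hamsters were dosed orally at 10 mg/kg once daily for 7 days. At the end of treatment, serum LDL-C was measured and percent reduction calculated against an untreated control group.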

| Structure (SMILES) | IC50 [1] | IC50 [2] | inhibition in vivo at 1 mg/kg (Mus musculus) | IC50 (Hepatocyte) | ED50 [3] | Activity [4] | inhibition (Mus musculus) |
| --- | --- | --- | --- | --- | --- | --- | --- |
| Cc1cnc(CNC(=O)c2c(-c3ccccc3)c(-c3ccc(F)cc3)c(CC[C@@H](O)C[C@@H](O)CC(=O)O)n2C(C)C)[nH]1 | 3.4 nM | 10400 nM | 11% | 0.5 nM |  |  |  |
| CCNC(=O)c1c(-c2ccccc2)c(-c2ccc(F)cc2)c(CC[C@@H](O)C[C@@H](O)CC(=O)[O-])n1C(C)C.[Na+] | 12 nM | 2270 nM | 76% | 0.7 nM | 3 mg/kg | -24% |  |
| CC(C)NC(=O)c1c(-c2ccccc2)c(-c2ccc(F)cc2)c(CC[C@@H](O)C[C@@H](O)CC(=O)O)n1C(C)C | 15 nM | 1930 nM | 73% | 1.6 nM |  |  |  |
| CC(C)n1c(CC[C@@H](O)C[C@@H](O)CC(=O)O)c(-c2ccc(F)cc2)c(-c2ccccc2)c1C(=O)NCc1ccc(C(=O)N(C)C)cc1 | 1.2 nM | 6520 nM | 38% | 4.9 nM |  |  |  |
| CC(C)n1c(CC[C@@H](O)C[C@@H](O)CC(=O)O)c(-c2ccc(F)cc2)c(-c2ccccc2)c1C(=O)Nc1ccc(S(N)(=O)=O)cc1 | 2.9 nM | 1790 nM | 32% | 0.3 nM |  |  |  |
| Cc1cc(CNC(=O)c2c(-c3ccccc3)c(-c3ccc(F)cc3)c(CC[C@@H](O)C[C@@H](O)CC(=O)O)n2C(C)C)n[nH]1 | 2.6 nM | 10400 nM |  | 0.5 nM |  |  |  |
| CNC(=O)c1c(-c2ccccc2)c(-c2ccc(F)cc2)c(CC[C@@H](O)C[C@@H](O)CC(=O)[O-])n1C(C)C.[Na+] | 8.8 nM | 5300 nM | 83% | 1.2 nM |  | -12% |  |
| CC(C)n1c(CC[C@@H](O)C[C@@H](O)CC(=O)O)c(-c2ccc(F)cc2)c(-c2ccccc2)c1C(=O)Nc1ccc(C(=O)O)cc1 | 0.3 nM | 12600 nM |  | 0.1 nM |  |  | inactive |
| CC(C)n1c(CC[C@@H](O)C[C@@H](O)CC(=O)O)c(-c2ccc(F)cc2)c(-c2ccccc2)c1C(=O)NCc1cccc(C(N)=O)c1 | 1.2 nM | 3100 nM | 22% | 0.1 nM |  |  |  |
| CC(C)n1c(CC[C@@H](O)C[C@@H](O)CC(=O)[O-])c(-c2ccc(F)cc2)c(-c2ccccc2)c1C(=O)NC1CC1.[Na+] | 3.8 nM | 2780 nM | 70% | 2 nM |  | -24% |  |
| CC(C)n1c(CC[C@@H](O)C[C@@H](O)CC(=O)O)c(-c2ccc(F)cc2)c(-c2ccccc2)c1C(=O)NCc1ccc(C(=O)O)cc1 | 2.2 nM | 7920 nM | 7% | 0.1 nM |  |  |  |
| Cc1cc(CNC(=O)c2c(-c3ccccc3)c(-c3ccc(F)cc3)c(CC[C@@H](O)C[C@@H](O)CC(=O)O)n2C(C)C)nn1C | 0.6 nM | 3230 nM | 19% | 0.9 nM |  |  |  |
| CC(C)n1c(CC[C@@H](O)C[C@@H](O)CC(=O)[O-])c(-c2ccc(F)cc2)c(-c2ccccc2)c1C(N)=O.[Na+] | 3 nM | 2450 nM | 85% | 0.6 nM |  | -11% |  |

Now those with a lower IC50 [2], led by results:

| IC50 [1] | IC50 [2] | Structure (SMILES) | inhibition in vivo at 1 mg/kg (Mus musculus) | IC50 (Hepatocyte) | ED50 [3] | Activity [4] | inhibition (Mus musculus) |
| --- | --- | --- | --- | --- | --- | --- | --- |
| 20 nM | 1580 nM | CC(C)n1c(CC[C@@H](O)C[C@@H](O)CC(=O)O)c(-c2ccc(F)cc2)c(-c2ccccc2)c1C(=O)N(C)C | 85% | 0.9 nM |  |  |  |
| 1.4 nM | 1110 nM | CC(C)n1c(CC[C@@H](O)C[C@@H](O)CC(=O)O)c(-c2ccc(F)cc2)c(-c2ccccc2)c1C(=O)Nc1ccc(C(=O)N(C)C)cc1 | 10% | 0.7 nM |  |  |  |
| 1.5 nM | 1010 nM | Cc1csc(CNC(=O)c2c(-c3ccccc3)c(-c3ccc(F)cc3)c(CC[C@@H](O)C[C@@H](O)CC(=O)O)n2C(C)C)n1 | 33% | 1.5 nM |  |  |  |
| 0.3 nM | 684 nM | CC(C)n1c(CC[C@@H](O)C[C@@H](O)CC(=O)O)c(-c2ccc(F)cc2)c(-c2ccccc2)c1C(=O)Nc1ccc(C(N)=O)cc1 | 45% | 0.1 nM |  |  |  |
| 0.2 nM | 650 nM | CC(C)n1c(CC[C@@H](O)C[C@@H](O)CC(=O)O)c(-c2ccc(F)cc2)c(-c2ccccc2)c1C(=O)NCc1ccc(C#N)cc1 | 47% | 0.7 nM |  |  |  |
| 0.4 nM | 626 nM | CC(C)n1c(CC[C@@H](O)C[C@@H](O)CC(=O)O)c(-c2ccc(F)cc2)c(-c2ccccc2)c1C(=O)Nc1ccc(O)cc1 | 48% | 0.5 nM |  |  |  |
| 0.3 nM | 549 nM | CC(C)n1c(CC[C@@H](O)C[C@@H](O)CC(=O)O)c(-c2ccc(F)cc2)c(-c2ccc(F)cc2)c1C(=O)Nc1cccc(C(=O)N(C)C)c1 | 20% | 0.2 nM |  |  |  |
| 0.7 nM | 524 nM | CC(C)n1c(CC[C@@H](O)C[C@@H](O)CC(=O)O)c(-c2ccc(F)cc2)c(-c2ccc(F)cc2)c1C(=O)Nc1cccc(O)c1 | 22% | 1.2 nM |  |  |  |
| 0.8 nM | 472 nM | CC(C)n1c(CC[C@@H](O)C[C@@H](O)CC(=O)O)c(-c2ccc(F)cc2)c(-c2ccccc2)c1C(=O)NCc1ccccn1 | 39% | 0.1 nM |  |  |  |
| 0.8 nM | 310 nM | COc1ccc(CNC(=O)c2c(-c3ccccc3)c(-c3ccc(F)cc3)c(CC[C@@H](O)C[C@@H](O)CC(=O)O)n2C(C)C)cc1 | 52% | 0.4 nM |  |  |  |
| 3.1 nM | 250 nM | CC(C)c1nc(N(C)S(C)(=O)=O)nc(-c2ccc(F)cc2)c1/C=C/[C@@H](O)C[C@@H](O)CC(=O)O [ROSUVASTATIN] | 82% | 0.27 nM |  | -25% |  |
| 1.8 nM | 229 nM | CC(C)n1c(CC[C@@H](O)C[C@@H](O)CC(=O)O)c(-c2ccc(F)cc2)c(-c2ccccc2)c1C(=O)Nc1ccccc1 | 57% | 1 nM |  |  |  |
| 0.7 nM | 211 nM | COCc1ccc(CNC(=O)c2c(-c3ccccc3)c(-c3ccc(F)cc3)c(CC[C@@H](O)C[C@@H](O)CC(=O)O)n2C(C)C)cc1 |  | 1.5 nM |  |  |  |
|  | 150 nM | CCC(C)(C)C(=O)O[C@H]1C[C@@H](C)C=C2C=C[C@H](C)[C@H](CC[C@@H]3C[C@@H](O)CC(=O)O3)[C@H]21 [SIMVASTATIN] |  | 1.3 nM |  |  |  |
|  | 145 nM | CC(C)n1c(CC[C@@H](O)C[C@@H](O)CC(=O)O)c(-c2ccc(F)cc2)c(-c2ccc(F)cc2)c1C(=O)Nc1ccccc1 | 75% | 0.4 nM |  |  |  |
| 1.8 nM | 130 nM | COc1cccc(CNC(=O)c2c(-c3ccccc3)c(-c3ccc(F)cc3)c(CC[C@@H](O)C[C@@H](O)CC(=O)O)n2C(C)C)c1 |  | 0.1 nM |  |  |  |
| 6.6 nM | 50 nM | COc1cccc(NC(=O)c2c(-c3ccc(F)cc3)c(-c3ccc(F)cc3)c(CC[C@@H](O)C[C@@H](O)CC(=O)O)n2C(C)C)c1 | 54% | 0.3 nM |  |  |  |
| 0.8 nM | 44 nM | CC(C)n1c(CC[C@@H](O)C[C@@H](O)CC(=O)O)c(-c2ccc(F)cc2)c(-c2ccccc2)c1C(=O)NCc1ccccc1 | 46% | 0.3 nM |  |  |  |
